According to paper PMC12783166 (Clinical Pharmacokinetics, 2025):
“Also recorded” adds a separate entry of the source.

Assays:
[1] = Covariate evaluation of model-predicted 60 mg steady-state exposures; assay type: in vivo, human
In short: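 Final population model predicted steady-state AUC24 and Cmax for 60 mg once daily in EM phase 2b/3, EM phase 3 and CM phase 3 patients. Covariates included renal function, age, sex, weight, race and comedication with BCRP inhibitors, BCRP substrates or statins. Each subgroup is given as a geometric mean ratio with 95% CI against its reference group.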

[2] = tested on: P-gp; conditions: cited from earlier work
[3] = Individual predicted steady-state exposures; assay type: in vivo, human
In short: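 Steady-state AUC24, Ctrough, Cmax and Cavg were derived from each individual's Bayesian post hoc estimates from the final three-compartment population PK model, with sequential zero-/first-order lagged absorption. Values are summarised per […] as mean (SD) and median (5th–95th percentile).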

[4] = model-predicted steady state, 60 mg daily

SMILES: C[C@@H]1[C@H](c2c(F)ccc(F)c2F)C[C@H](NC(=O)c2cnc3c(c2)C[C@@]2(C3)C(=O)Nc3ncccc32)C(=O)N1CC(F)(F)F [atogepant, Atogepant]
- Effect of mild or moderate renal impairment on atogepant PK ([1]; model-predicted): no clinically relevant effect
- Change of Cmax with BCRP inhibitors [1, 4]: No change; also recorded: no impact
- Decrease of AUC24 with use of BCRP inhibitors [1, 4]: 1%
- Decrease of AUC24 with use of BCRP substrates [1, 4]: 3%
- Decrease of Cmax with use of BCRP substrates [1, 4]: 3%
- Increase of AUC24 with use of statins [1, 4]: 14%
- Increase of Cmax with use of statins [1, 4]: 13%
- Effect of age, BCRP inhibitors, BCRP substrates, statins, body weight, race, renal function and sex on steady-state AUC24 and Cmax ([1]; model-predicted, 60 mg daily, compared with reference groups): < 20%
- Transporter substrate status [2]: substrate
- Cavg, Mean (SD) ([3]; ADVANCE EM, 10 mg QD): 21.9 (14) ng/mL
- Cavg, Median (5th to 95th percentile) ([3]; ADVANCE EM, 10 mg QD): 19.3 (5.35–163) ng/mL
- Ctrough, Mean (SD) ([3]; ADVANCE EM, 10 mg QD): 3.24 (3.1) ng/mL
- Ctrough, Median (5th to 95th percentile) ([3]; ADVANCE EM, 10 mg QD): 2.62 (0.576–35.2) ng/mL
- Time above ½EC90 (4.2 ng/mL or 7 nM), Mean (SD) ([3]; ADVANCE EM, 10 mg QD): 18.1 (3.8) hr
- Time above ½EC90 (4.2 ng/mL or 7 nM), Median (5th to 95th percentile) ([3]; ADVANCE EM, 10 mg QD): 18.0 (8.00–24.0) hr
- Cavg, Mean (SD) ([3]; ADVANCE EM, 30 mg QD): 76.1 (54) ng/mL
- Cavg, Median (5th to 95th percentile) ([3]; ADVANCE EM, 30 mg QD): 65.1 (19.0–466) ng/mL
- Ctrough, Mean (SD) ([3]; ADVANCE EM, 30 mg QD): 12.0 (16) ng/mL
- Ctrough, Median (5th to 95th percentile) ([3]; ADVANCE EM, 30 mg QD): 8.85 (2.02–202) ng/mL
- Time above ½EC90 (4.2 ng/mL or 7 nM), Mean (SD) ([3]; ADVANCE EM, 30 mg QD): 23.7 (1.2) hr
- Time above ½EC90 (4.2 ng/mL or 7 nM), Median (5th to 95th percentile) ([3]; ADVANCE EM, 30 mg QD): 24.0 (16.0–24.0) hr
- Cavg, Mean (SD) ([3]; ADVANCE EM, 60 mg QD): 156 (94) ng/mL
- Cavg, Median (5th to 95th percentile) ([3]; ADVANCE EM, 60 mg QD): 134 (33.9–874) ng/mL
- Ctrough, Mean (SD) ([3]; ADVANCE EM, 60 mg QD): 23.8 (30) ng/mL
- Ctrough, Median (5th to 95th percentile) ([3]; ADVANCE EM, 60 mg QD): 18.4 (3.63–373) ng/mL
- Time above ½EC90 (4.2 ng/mL or 7 nM), Mean (SD) ([3]; ADVANCE EM, 60 mg QD): 24.0 (0.22) hr
- Time above ½EC90 (4.2 ng/mL or 7 nM), Median (5th to 95th percentile) ([3]; ADVANCE EM, 60 mg QD): 24.0 (21.5–24.0) hr
- Cavg, Mean (SD) ([3]; CGP-MD-01 EM, 10 mg QD): 19.2 (6.7) ng/mL
- Cavg, Median (5th to 95th percentile) ([3]; CGP-MD-01 EM, 10 mg QD): 19.3 (7.01–52.2) ng/mL
- Ctrough, Mean (SD) ([3]; CGP-MD-01 EM, 10 mg QD): 2.80 (1.4) ng/mL
- Ctrough, Median (5th to 95th percentile) ([3]; CGP-MD-01 EM, 10 mg QD): 2.58 (0.738–9.95) ng/mL
- Time above ½EC90 (4.2 ng/mL or 7 nM), Mean (SD) ([3]; CGP-MD-01 EM, 10 mg QD): 17.8 (3.5) hr
- Time above ½EC90 (4.2 ng/mL or 7 nM), Median (5th to 95th percentile) ([3]; CGP-MD-01 EM, 10 mg QD): 18.0 (9.00–24.0) hr
- Cavg, Mean (SD) ([3]; CGP-MD-01 EM, 30 mg BID): 162 (85) ng/mL
- Cavg, Median (5th to 95th percentile) ([3]; CGP-MD-01 EM, 30 mg BID): 132 (50.6–476) ng/mL
- Ctrough, Mean (SD) ([3]; CGP-MD-01 EM, 30 mg BID): 60.7 (44) ng/mL
- Ctrough, Median (5th to 95th percentile) ([3]; CGP-MD-01 EM, 30 mg BID): 44.5 (13.3–277) ng/mL
- Time above ½EC90 (4.2 ng/mL or 7 nM), Mean (SD) ([3]; CGP-MD-01 EM, 30 mg BID): 12.0 (0.0) hr
- Time above ½EC90 (4.2 ng/mL or 7 nM), Median (5th to 95th percentile) ([3]; CGP-MD-01 EM, 30 mg BID): 12.0 (12.0–12.0) hr
- Cavg, Mean (SD) ([3]; CGP-MD-01 EM, 30 mg QD): 71.3 (36) ng/mL
- Cavg, Median (5th to 95th percentile) ([3]; CGP-MD-01 EM, 30 mg QD): 66.2 (30.6–310) ng/mL
- Ctrough, Mean (SD) ([3]; CGP-MD-01 EM, 30 mg QD): 11.2 (16) ng/mL
- Ctrough, Median (5th to 95th percentile) ([3]; CGP-MD-01 EM, 30 mg QD): 8.97 (3.68–203) ng/mL
- Time above ½EC90 (4.2 ng/mL or 7 nM), Mean (SD) ([3]; CGP-MD-01 EM, 30 mg QD): 24.0 (0.19) hr
- Time above ½EC90 (4.2 ng/mL or 7 nM), Median (5th to 95th percentile) ([3]; CGP-MD-01 EM, 30 mg QD): 24.0 (21.5–24.0) hr
- Cavg, Mean (SD) ([3]; CGP-MD-01 EM, 60 mg BID): 331 (200) ng/mL
- Ctrough, Mean (SD) ([3]; CGP-MD-01 EM, 60 mg BID): 133 (140) ng/mL
- Ctrough, Median (5th to 95th percentile) ([3]; CGP-MD-01 EM, 60 mg BID): 101 (26.1–972) ng/mL
- Time above ½EC90 (4.2 ng/mL or 7 nM), Mean (SD) ([3]; CGP-MD-01 EM, 60 mg BID): 12.0 (0.0) hr
- Time above ½EC90 (4.2 ng/mL or 7 nM), Median (5th to 95th percentile) ([3]; CGP-MD-01 EM, 60 mg BID): 12.0 (12.0–12.0) hr
- Cavg, Mean (SD) ([3]; CGP-MD-01 EM, 60 mg QD): 152 (93) ng/mL
- Cavg, Median (5th to 95th percentile) ([3]; CGP-MD-01 EM, 60 mg QD): 144 (39.5–992) ng/mL
- Ctrough, Mean (SD) ([3]; CGP-MD-01 EM, 60 mg QD): 23.6 (30) ng/mL
- Ctrough, Median (5th to 95th percentile) ([3]; CGP-MD-01 EM, 60 mg QD): 19.5 (5.07–335) ng/mL
- Time above ½EC90 (4.2 ng/mL or 7 nM), Mean (SD) ([3]; CGP-MD-01 EM, 60 mg QD): 24.0 (0.0) hr
- Time above ½EC90 (4.2 ng/mL or 7 nM), Median (5th to 95th percentile) ([3]; CGP-MD-01 EM, 60 mg QD): 24.0 (24.0–24.0) hr
- Cavg, Mean (SD) ([3]; ELEVATE EM, 60 mg QD): 147 (75) ng/mL
- Cavg, Median (5th to 95th percentile) ([3]; ELEVATE EM, 60 mg QD): 138 (12.5–474) ng/mL
- Ctrough, Mean (SD) ([3]; ELEVATE EM, 60 mg QD): 15.4 (13) ng/mL
- Ctrough, Median (5th to 95th percentile) ([3]; ELEVATE EM, 60 mg QD): 13.4 (2.70–98.1) ng/mL
- Time above ½EC90 (4.2 ng/mL or 7 nM), Mean (SD) ([3]; ELEVATE EM, 60 mg QD): 23.9 (0.79) hr
- Time above ½EC90 (4.2 ng/mL or 7 nM), Median (5th to 95th percentile) ([3]; ELEVATE EM, 60 mg QD): 24.0 (17.5–24.0) hr
- Cavg, Mean (SD) ([3]; PROGRESS CM, 30 mg BID): 157 (87) ng/mL
- Cavg, Median (5th to 95th percentile) ([3]; PROGRESS CM, 30 mg BID): 135 (33.1–571) ng/mL
- Ctrough, Mean (SD) ([3]; PROGRESS CM, 30 mg BID): 56.1 (43) ng/mL
- Ctrough, Median (5th to 95th percentile) ([3]; PROGRESS CM, 30 mg BID): 42.4 (8.87–269) ng/mL
- Time above ½EC90 (4.2 ng/mL or 7 nM), Mean (SD) ([3]; PROGRESS CM, 30 mg BID): 24.0 (0.0) hr
